Results from the EternaBench riboswitch data.

Legend:
[1] = test system: MS2 coat protein; assay: apparent Kd, MS2 coat protein; higher = weaker binding; RNA-MaP array
Summary of the method: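 Designed RNAs were transcribed in place on an Illumina sequencing chip from sequenced DNA templates. At room temperature and with or without input ligand, they were incubated with fluorescently labeled MS2 coat protein from 1.5 nM to 3 μM, for 0.8–1.5 h at the lowest and 10–20 min at the highest concentrations. Apparent Kd is the median of the binding-curve fits made per cluster, with designs measured on fewer than 10 clusters excluded.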

[2] = test system: MS2 coat protein; assay: apparent Kd, MS2 coat protein; higher = weaker binding; RNA-MaP array; FMN 200 µM where present
Summary of the method: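 The apparent Kd is reported as the median of filtered per-cluster binding-curve fits. To get these curves, designs transcribed by stalled E. coli RNA polymerase on Illumina sequencing-chip clusters were titrated with SNAP-549-labelled MS2 coat protein from 0.7 or 1.5 nM, doubling to 3 µM. Titrations were run without and then with constant ligand in 100 mM Tris-HCl pH 7.5, 80 mM KCl, 4 mM MgCl2, BSA, DTT, yeast tRNA and Tween-20, and green signal was normalised to red-channel RNA signal and control-cluster median Fmax.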

[3] = designed as: OFF switch for flavin mononucleotide, no ligand
[4] = ligand present: flavin mononucleotide, designed as: OFF switch for flavin mononucleotide
[5] = designed as: ON switch for flavin mononucleotide, no ligand
[6] = ligand present: flavin mononucleotide, designed as: ON switch for flavin mononucleotide

Sequence	apparent Kd [1, 3]	apparent Kd [1, 4]	apparent Kd [2, 3]	apparent Kd [2, 4]	also measured
AGAGCACAUGAGGAUCACCCAUGUUAGGAUAUAAGUCUGGAUCUACCUGAGCCCGAUCUUAGAAGGAACGGUGU	11 nM	11.6 nM	–	–	–
AAGAAAUUCUCACAUGAGGAUCACCCAUGUCCACACGACUAGAGAAGGGCCUUCUACGUGCACUGGCAGGAUAUCUAACCGGGA	140 nM	87.5 nM	–	–	–
CGGCGACAUGAGGAUCACCCAUGUUAGGAUAUUCAGUUAACUGUGUUUGAUCGUUUGAGAAGAAGGAACGUGAG	10.7 nM	10.2 nM	–	–	–
AGUCGUACCAAGAAGGUACCCGGCUAAUGGUGGUAAGGAUAUUGUACGAACCCUAACAUGAGGAUCACCCAUGUCCACAGUGGG	53.5 nM	33 nM	–	–	–
GUCUCUAGGACAGGAUAUCUCCUCAGGGAUGCGAGAGAAGGGUCUAUUGACAUGAGGAUCACCCAUGUGGAUCAUGUCUAUGAU	378 nM	352 nM	–	–	–
CCAUUGCAUGGAGGAUAUGAGCAGUAAGUACUCUCAGAAGGCCACGGAGUAAACAAACCAUCUUACAUGAGGAUCACCCAUGUA	–	–	–	–	apparent Kd [1, 5]: 13 nM; apparent Kd [1, 6]: 7.69 nM
CCGCGCGUAGGAUAUACUAGUGUAUCAGUCGGUAUUGGAAAACAUGAGGAUCACCCAUGUAGAAGGACGCUAAU	8.4 nM	10.5 nM	–	–	–
UAAUAGAAAGGAUAUACAUAGGUUGGCUAAUGACGUUCCGAACAUGAGGAUCACCCAUGUAGAAGGUUCUGCGU	12.4 nM	29.5 nM	–	–	–
CCUCGUGGACAGGAUAUACACUCGUAUGAUCAUGUAGAAGGGUCCACAUGAGGAUCACCCAUGUUGACAGCCGU	60.5 nM	81.4 nM	–	–	–
GGGUACAUGGGAGGAUAUCAUGUAGAUACAUGAGGAUCACCCAUGUCGAUGGAGACAUCGGAGAUUGAGAAGGCCCAUGUACCG	–	–	–	–	apparent Kd [2, 5]: 696 nM; apparent Kd [2, 6]: 36.1 nM
GCUAUCGCAUGAGGAUAUGGUCAGCUUUGCUGACCAGAAGGCAUGUCAUAAGACAUGAGGAUCACCCAUGUAGUUAAGAUAGCA	–	–	–	–	apparent Kd [2, 5]: 840 nM; apparent Kd [2, 6]: 50.5 nM
CUGUGUCCGCAGGAUAUGUUAUCCUGAAGGAUCACAGAAGGGCGGACAUGAGGAUCACCCAUGUGAGCCAAAGA	–	–	16.2 nM	17.3 nM	–
AUAGAAGACUAGAAGGACCUAGUUGUAUAUUGUCGAGGUAUAUAAUUAGGUAGGAUAUGGGACAUGAGGAUCACCCAUGUCUUG	–	–	–	–	apparent Kd [2, 5]: 8.27 nM; apparent Kd [2, 6]: 7.5 nM
GAGCUAUGAGGAUAUGCAUAUAUACGGUUUCGUGUGGUACUACAUGAGGAUCACCCAUGUAGAAGGCGUGGCUG	–	–	17.7 nM	15.1 nM	–
AGUAUGAGAGGAUAUACGAAUAAACAUGGAAACAUGAUGGGACAUGAGGAUCACCCAUGUAGAAGGCUCGUACA	–	–	118 nM	358 nM	–
GACAUGAGGAUCACCCAUGUCCAACCAGAAGGCCAGAAAUCGAACCCGUGUAUCGGGUCCGAGAUGGAGGAUAUGGGCGCCGAA	–	–	–	–	apparent Kd [2, 5]: 72.4 nM; apparent Kd [2, 6]: 32.4 nM
CCGGAAACGGGUAGCCUGACAUGAGGAUCACCCAUGUGAUCCAAGGAUAUGGAUCCUAAUUGGAUCCAGAAGGUGGUUGGCUAC	–	–	–	–	apparent Kd [2, 5]: 76.7 nM; apparent Kd [2, 6]: 1200 nM
GUAGCAUACCAAGGAUAUUCAGGGCUUGGAUAGACAUGAGGAUCACCCAUGUGGCGAAAGUCUAGGGAGAAGGUGGAAUGCUAC	–	–	–	–	apparent Kd [2, 5]: 16.8 nM; apparent Kd [2, 6]: 15.1 nM
GGAUAGGACAGAGGAUAUACGUGCUAGAGAUACUAGCAAAAUUUCCUCACAUGAGGAUCACCCAUGUAGAAGGCUGUCCUGUCG	–	–	17.1 nM	354 nM	–
GCCGUUAAAGGAUAUACAUGAGGAUCACCCAUGUCGGUAUAAAAUUUACCGCCUCCCUGUAGAAGGUUAAGGCA	–	–	15.6 nM	19.8 nM	–
CCGAGUAGCGCAGGAUAUGACUUGGUUGUUUGGUCAGAAGGGUGAUUCUCGGUAAGAAACAGGACAUGAGGAUCACCCAUGUCA	–	–	–	–	apparent Kd [2, 5]: 102 nM; apparent Kd [2, 6]: 24.9 nM
AAUUUACAGCUAGGAUAUACAUGAGGAUCACCCAUGUAAUCAUAUGAUAUUUUUUUUGUAUGAGUGUAGAAGGAGCAAAUAAAA	–	–	9.38 nM	8.69 nM	–
ACAUGAUCAGGAUAUACAUGAGGAUCACCCAUGUUUAUCAGGGAAAAACCUUCUACAUGUAGAAGGGAUCUUGU	–	–	14.9 nM	14.2 nM	–
CAAAAGGAAGGAUAUACAUGUUAAUUAUCCGAAGAUGUCGUACAUGAGGAUCACCCAUGUAGAAGGUCCAAAAC	–	–	30.3 nM	78.7 nM	–
UUAAAUCAUGUAGGAUAUGCAUGGCGAAGCUACGCAGAAGGACAUGAGGAUCACCCAUGUUCUAGCGUCUGAGUUCAGAUGCAA	–	–	20.9 nM	41.7 nM	–
UAAGCGUAUGUUAGGAUAUGCUGGUCCUUGGAUCAGCAGAAGGAACAUGAGGAUCACCCAUGUAGAAUCGUUUA	–	–	18.3 nM	40.2 nM	–
